The target of one test is Casein kinase I. Put plainly: Inhibition of CK1 (unknown origin). The class given is protein assay, Homo sapiens.
For the next test, the target named is Ephrin type-A receptor 4 (Homo sapiens, UniProt P54764). Put plainly: Inhibition of EphA4 (unknown origin).
For test [1], the target named is Vascular endothelial growth factor receptor 3 (Homo sapiens, UniProt P35916). Put plainly: Inhibition of Flt4 (unknown origin).
The target in test [2] is Mitogen-activated protein kinase 14 (Homo sapiens, UniProt Q16539). Put plainly: Inhibition of p38alpha (unknown origin).
The target of test [3] is Serine/threonine-protein kinase PAK 4 (Homo sapiens, UniProt O96013). Put plainly: Inhibition of PAK4 (unknown origin).
Test [4] addresses Serine/threonine-protein kinase pim-1 (Homo sapiens, UniProt P11309). Put plainly: Inhibition of PIM1 (unknown origin).
In test [5] the target is Macrophage-stimulating protein receptor (Homo sapiens, UniProt Q04912). Put plainly: Inhibition of RON (unknown origin).
Test [6] is described as follows: Antitumor activity against human A375.X1 cells harboring BRAF V600E/CDKN2A E61 mutant xenografted in mouse assessed as tumor growth inhibition at 2.5 mg/kg, po. The class given is functional. As to conditions: A375.X1, read-out: TGI. The gist of the method:
(§1)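 Single-agent dose ranging in human tumor xenograft mice at 2.5, 5 or 10 mg/kg oral. Tumor volume was measured by caliper as (L×W×W)/2. %TGI = 100×[1 − AUC(treatment/d)/AUC(vehicle/d)] from the fitted growth curve per dose group, relative to vehicle.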
In general terms: In xenograft studies the graft and the host belong to different species.

Another test concerns EBC-1. Put plainly: Antitumor activity against human EBC-1 cells harboring MET amp and EGFR G719S/L858R mutant xenografted in mouse assessed as tumor growth inhibition at 5 mg/kg, po. As to conditions: read-out: TGI. The class given is functional. In short, it runs like this:
as §1

Test [7] concerns NCI-H2122. Put plainly: Antitumor activity against human NCI-H2122 cells harboring KRAS […]/LKB1 P281/TP53Q61L/C176Fl/CDKN2A mutant xenografted in mouse assessed as tumor growth inhibition at 10 mg/kg, po. As to conditions: read-out: TGI. It counts as functional. The gist of the method:
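NCI-H2122 (KRAS G12C) NSCLC xenografts in mice were dosed orally once daily for 21 consecutive days. Tumor volume was measured with calipers as (L×W×W)/2, and body weight was tracked. %TGI was derived from the area under the fitted growth curve per day versus vehicle. Group means with SEM were reported.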

Test [8] relates to NCI-H2122. Put plainly: Antitumor activity against human NCI-H2122 cells xenografted in mouse assessed as reduction in ERK phosphorylation at 1 to 10 mg/kg, po administered for 3 days and measured at 24 hrs by Western blot analysis. The class given is functional. Details: scale not given: the % may be the effect or the level left. The note with it: time 96 hrs. The gist of the method: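 NCI-H2122 xenograft mice received 3 daily oral doses of 1, 3, 5 or 10 mg/kg. Tumors were collected 2, 8 and 24 h after the last dose, pulverized on dry ice and lysed. Lysates were run on 4–12% SDS-PAGE and transferred to nitrocellulose. p-ERK1/2 and t-ERK1/2 bands were quantified on an Odyssey imager and expressed relative to vehicle-treated mice (0 h).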

For test [9], the system named is 888-mel. Put plainly: Antiproliferative activity against human 888-mel cells harboring BRAF V600E mutant assessed as reduction in cell viability incubated for 96 hrs in presence of 4-(2-(1H-indazol-4-yl)-6-((4-(methylsulfonyl)piperazin-1-yl)methyl)thieno[3,2-d]pyrimidin-4-yl)morpholine. It counts as functional, cell-based.
The test system of test [10] is A2058. Put plainly: Antiproliferative activity against human A2058 cells harboring BRAF V600E mutant assessed as reduction in cell viability incubated for 96 hrs in presence of 4-(2-(1H-indazol-4-yl)-6-((4-(methylsulfonyl)piperazin-1-yl)methyl)thieno[3,2-d]pyrimidin-4-yl)morpholine. It counts as functional, cell-based.
A further test relates to A-375. Put plainly: Antiproliferative activity against human A-375 cells assessed reduction in cell viability incubated for 4 days in presence of 4-(2-(1H-indazol-4-yl)-6-((4-(methylsulfonyl)piperazin-1-yl)methyl)thieno[3,2-d]pyrimidin-4-yl)morpholine by celltiter-glo assay. It counts as functional. As to conditions: time 4 day. In short, it runs like this: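 4-day CellTiter-Glo viability read-out on melanoma lines, cells exposed to increasing concentrations of each inhibitor alone and in combination.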
On the technique in general: ATP-based viability assays read luminescence as a measure of living cells.

Test [11] has as its system 888-mel. Put plainly: Inhibition of PI3K/MEK signaling pathway in human 888-mel cells assessed as decrease in AKT phosphorylation by incubated for 24 hrs by Western blot analysis. The class given is cell-based.
The nature of test [12]: Antitumor activity against human A375.X1 cells xenografted in mouse assessed as tumor growth inhibition at 3 mg/kg, po administered once a day for 21 days. The class given is functional. The note with it: A375.X1, 504 h, read-out: TGI, time 21 day. In short, it runs like this:
(§2)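 Human tumor xenografts in mice. Drugs given orally, as single agents or combined with the PI3K inhibitor. Schedules were daily (QD) or every third day (Q3D) over 21 days. Tumor volume was measured by caliper as (L×W×W)/2. %TGI = 100×[1 − AUC(treatment/d)/AUC(vehicle/d)] from fitted growth curves, with group means. Tumor lysates were immunoblotted for pS6.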

The test system of test [13] is A2058. Put plainly: Antitumor activity against human A2058 cells xenografted in mouse assessed as tumor growth inhibition at 6 mg/kg, po administered once a day for 21 days in presence of 4-(2-(1H-indazol-4-yl)-6-((4-(methylsulfonyl)piperazin-1-yl)methyl)thieno[3,2-d]pyrimidin-4-yl)morpholine. It counts as functional. The note with it: A2058, 504 h, time 21 day, read-out: TGI. The gist of the method:
as §2

Test [14] deals with DLD-1. Put plainly: Antitumor activity against human DLD-1 cells xenografted in mouse assessed as tumor growth inhibition at 3 mg/kg, po administered once a day for 21 days in presence of 4-(2-(1H-indazol-4-yl)-6-((4-(methylsulfonyl)piperazin-1-yl)methyl)thieno[3,2-d]pyrimidin-4-yl)morpholine. The class given is functional. As to conditions: DLD-1, 504 h, time 21 day, read-out: TGI. The gist of the method:
as §2

Test [15] has as its system NCI-H2122. Put plainly: Antitumor activity against human NCI-H2122 cells xenografted in mouse assessed as tumor growth inhibition at 5 mg/kg, po administered once a day for 21 days. It counts as functional. As to conditions: NCI-H2122, 504 h, read-out: TGI, time 21 day. The gist of the method: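 Mice bearing NCI-H2122 xenografts were given MEK inhibitor, PI3K inhibitor, or both, orally once daily for 21 consecutive days at the doses labeled. Caliper tumor volumes were calculated as (L×W×W)/2. %TGI was derived from the AUC of the fitted growth curve per day relative to vehicle.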

The test system of test [16] is DLD-1. Put plainly: Antitumor activity against human DLD-1 cells xenografted in mouse assessed as tumor growth inhibition at 15 mg/kg, po administered once a day for 21 days. The class given is functional. As to conditions: DLD-1, 504 h, time 21 day, read-out: TGI. The gist of the method: as §2
In test [17] the test system is 888-mel. Put plainly: Inhibition of ERK phosphorylation in human 888-mel cells preincubated for 24 hrs followed by compound washout and measured after 2 hrs in presence of 4-(2-(1H-indazol-4-yl)-6-((4-(methylsulfonyl)piperazin-1-yl)methyl)thieno[3,2-d]pyrimidin-4-yl)morpholine by immunoblotting analysis. The class given is cell-based. The gist of the method: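 The medium was then exchanged to remove compound. Lysates were prepared 2 and 24 h after washout and immunoblotted for cleaved PARP, p-AKT and p-ERK using HRP secondary antibody and ECL.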
In general terms: In western blotting, separated proteins are transferred to a membrane and probed.

Test [18] concerns A2058. Put plainly: Antitumor activity against human A2058 cells harboring BRAF V600E/PTEN deletion mutant xenografted in mouse assessed as increase in BimL level at 15 mg/kg, po administered every third day for 21 days and measured after 8 hrs post dose by Western blot analysis. The class given is functional, organism-based. As to conditions: time 512.0 hrs.
For test [19], the system named is A2058. Put plainly: Antitumor activity against human A2058 cells harboring BRAF V600E/PTEN deletion mutant xenografted in mouse assessed as increase in Bim level at 15 mg/kg, po administered every third day for 21 days and measured after 72 hrs post dose in presence of 4-(2-(1H-indazol-4-yl)-6-((4-(methylsulfonyl)piperazin-1-yl)methyl)thieno[3,2-d]pyrimidin-4-yl)morpholine by Western blot analysis. It counts as functional, organism-based. The note with it: time 576.0 hrs.

The structures appear in SMILES notation. Calls of active or inactive are those of the source. The rule behind the calls is not given here.

Sequence of Serine/threonine-protein kinase PAK 4 (O96013 whole entry): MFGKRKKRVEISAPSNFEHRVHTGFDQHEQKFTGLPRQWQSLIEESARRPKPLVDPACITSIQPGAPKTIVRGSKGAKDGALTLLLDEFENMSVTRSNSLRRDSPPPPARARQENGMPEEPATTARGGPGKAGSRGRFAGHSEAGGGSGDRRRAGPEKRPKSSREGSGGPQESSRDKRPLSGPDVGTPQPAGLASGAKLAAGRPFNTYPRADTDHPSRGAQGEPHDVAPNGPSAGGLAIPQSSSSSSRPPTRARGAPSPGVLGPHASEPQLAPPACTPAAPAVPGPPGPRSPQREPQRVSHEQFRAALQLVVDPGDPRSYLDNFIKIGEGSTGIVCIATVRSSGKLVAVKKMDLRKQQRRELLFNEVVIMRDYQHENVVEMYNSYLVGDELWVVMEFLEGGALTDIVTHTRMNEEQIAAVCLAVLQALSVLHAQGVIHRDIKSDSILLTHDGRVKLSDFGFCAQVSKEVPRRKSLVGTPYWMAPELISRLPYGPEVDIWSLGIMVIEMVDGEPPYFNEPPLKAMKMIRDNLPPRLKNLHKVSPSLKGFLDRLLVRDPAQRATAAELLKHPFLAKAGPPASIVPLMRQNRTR
Sequence of Macrophage-stimulating protein receptor (Q04912 25-304 limits assumed): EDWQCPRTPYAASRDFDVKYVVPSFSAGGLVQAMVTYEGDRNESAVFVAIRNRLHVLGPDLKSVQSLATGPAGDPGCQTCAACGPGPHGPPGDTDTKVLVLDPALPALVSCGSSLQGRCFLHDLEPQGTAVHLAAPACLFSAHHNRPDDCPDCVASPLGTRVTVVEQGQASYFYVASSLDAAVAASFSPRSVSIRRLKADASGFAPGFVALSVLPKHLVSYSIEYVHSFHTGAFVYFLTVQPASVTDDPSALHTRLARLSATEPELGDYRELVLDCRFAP
Sequence of Macrophage-stimulating protein receptor (Q04912 310-1400 limits assumed): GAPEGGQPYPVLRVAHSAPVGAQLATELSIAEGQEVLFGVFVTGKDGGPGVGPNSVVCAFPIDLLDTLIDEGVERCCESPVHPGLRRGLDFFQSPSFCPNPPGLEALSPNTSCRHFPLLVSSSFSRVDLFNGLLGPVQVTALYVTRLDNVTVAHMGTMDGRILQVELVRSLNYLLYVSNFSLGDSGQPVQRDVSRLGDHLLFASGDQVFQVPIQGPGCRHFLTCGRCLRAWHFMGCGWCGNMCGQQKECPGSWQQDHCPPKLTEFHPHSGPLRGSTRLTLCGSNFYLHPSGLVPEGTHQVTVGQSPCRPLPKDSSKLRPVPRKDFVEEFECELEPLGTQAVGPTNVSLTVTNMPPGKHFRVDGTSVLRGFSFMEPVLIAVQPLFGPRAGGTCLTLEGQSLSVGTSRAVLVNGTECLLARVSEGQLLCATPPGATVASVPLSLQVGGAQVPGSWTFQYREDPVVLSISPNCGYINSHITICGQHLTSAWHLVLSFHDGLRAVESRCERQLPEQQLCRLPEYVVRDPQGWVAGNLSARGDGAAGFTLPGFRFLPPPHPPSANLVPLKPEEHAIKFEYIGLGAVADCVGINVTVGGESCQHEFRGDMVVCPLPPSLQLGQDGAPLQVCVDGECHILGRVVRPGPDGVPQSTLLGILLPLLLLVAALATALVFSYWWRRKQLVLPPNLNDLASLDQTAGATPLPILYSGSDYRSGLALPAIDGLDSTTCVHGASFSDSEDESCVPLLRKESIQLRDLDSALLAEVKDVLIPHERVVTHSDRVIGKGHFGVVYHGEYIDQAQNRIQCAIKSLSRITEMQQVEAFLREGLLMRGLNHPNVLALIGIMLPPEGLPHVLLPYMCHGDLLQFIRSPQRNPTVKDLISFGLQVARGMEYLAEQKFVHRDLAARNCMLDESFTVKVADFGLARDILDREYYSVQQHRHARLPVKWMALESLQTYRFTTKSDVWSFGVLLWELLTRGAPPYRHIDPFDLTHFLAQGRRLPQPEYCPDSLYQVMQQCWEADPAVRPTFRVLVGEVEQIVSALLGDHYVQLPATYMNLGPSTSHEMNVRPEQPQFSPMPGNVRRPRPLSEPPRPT
Sequence of Vascular endothelial growth factor receptor 3 (P35916 whole entry): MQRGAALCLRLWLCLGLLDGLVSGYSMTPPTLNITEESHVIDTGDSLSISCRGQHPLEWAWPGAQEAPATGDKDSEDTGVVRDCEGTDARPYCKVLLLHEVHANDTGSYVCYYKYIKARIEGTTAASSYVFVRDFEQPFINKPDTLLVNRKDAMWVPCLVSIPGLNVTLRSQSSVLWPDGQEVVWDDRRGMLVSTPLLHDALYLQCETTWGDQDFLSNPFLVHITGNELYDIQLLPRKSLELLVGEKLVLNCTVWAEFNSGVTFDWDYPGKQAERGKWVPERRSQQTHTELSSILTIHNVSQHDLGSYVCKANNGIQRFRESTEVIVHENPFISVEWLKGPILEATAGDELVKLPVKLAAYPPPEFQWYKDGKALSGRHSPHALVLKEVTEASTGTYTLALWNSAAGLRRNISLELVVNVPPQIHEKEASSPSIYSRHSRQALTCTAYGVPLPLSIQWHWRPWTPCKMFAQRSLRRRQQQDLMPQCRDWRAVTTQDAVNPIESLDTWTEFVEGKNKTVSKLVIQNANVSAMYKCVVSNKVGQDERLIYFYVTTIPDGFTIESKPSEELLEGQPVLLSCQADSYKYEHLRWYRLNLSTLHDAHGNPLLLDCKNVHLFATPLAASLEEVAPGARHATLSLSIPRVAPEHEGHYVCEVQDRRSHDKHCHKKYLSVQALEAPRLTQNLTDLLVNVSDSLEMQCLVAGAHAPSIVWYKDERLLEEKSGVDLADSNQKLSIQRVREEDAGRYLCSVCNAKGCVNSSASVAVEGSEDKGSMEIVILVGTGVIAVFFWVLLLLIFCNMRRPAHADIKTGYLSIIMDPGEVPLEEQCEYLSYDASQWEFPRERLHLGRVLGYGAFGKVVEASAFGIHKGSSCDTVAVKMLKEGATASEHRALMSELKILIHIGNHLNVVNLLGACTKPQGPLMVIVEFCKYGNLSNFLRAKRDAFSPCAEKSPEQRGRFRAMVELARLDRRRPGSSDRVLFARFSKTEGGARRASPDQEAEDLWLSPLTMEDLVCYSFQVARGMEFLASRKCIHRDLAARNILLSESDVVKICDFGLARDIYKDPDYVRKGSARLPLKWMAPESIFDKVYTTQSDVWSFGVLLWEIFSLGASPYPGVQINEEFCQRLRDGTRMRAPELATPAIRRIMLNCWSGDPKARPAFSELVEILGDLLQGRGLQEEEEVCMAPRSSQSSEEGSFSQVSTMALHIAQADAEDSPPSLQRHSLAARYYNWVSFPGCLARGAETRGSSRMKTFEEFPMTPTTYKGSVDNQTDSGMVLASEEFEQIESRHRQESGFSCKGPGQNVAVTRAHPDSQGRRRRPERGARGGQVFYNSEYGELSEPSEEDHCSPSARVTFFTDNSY
Sequence of Ephrin type-A receptor 4 (P54764 whole entry): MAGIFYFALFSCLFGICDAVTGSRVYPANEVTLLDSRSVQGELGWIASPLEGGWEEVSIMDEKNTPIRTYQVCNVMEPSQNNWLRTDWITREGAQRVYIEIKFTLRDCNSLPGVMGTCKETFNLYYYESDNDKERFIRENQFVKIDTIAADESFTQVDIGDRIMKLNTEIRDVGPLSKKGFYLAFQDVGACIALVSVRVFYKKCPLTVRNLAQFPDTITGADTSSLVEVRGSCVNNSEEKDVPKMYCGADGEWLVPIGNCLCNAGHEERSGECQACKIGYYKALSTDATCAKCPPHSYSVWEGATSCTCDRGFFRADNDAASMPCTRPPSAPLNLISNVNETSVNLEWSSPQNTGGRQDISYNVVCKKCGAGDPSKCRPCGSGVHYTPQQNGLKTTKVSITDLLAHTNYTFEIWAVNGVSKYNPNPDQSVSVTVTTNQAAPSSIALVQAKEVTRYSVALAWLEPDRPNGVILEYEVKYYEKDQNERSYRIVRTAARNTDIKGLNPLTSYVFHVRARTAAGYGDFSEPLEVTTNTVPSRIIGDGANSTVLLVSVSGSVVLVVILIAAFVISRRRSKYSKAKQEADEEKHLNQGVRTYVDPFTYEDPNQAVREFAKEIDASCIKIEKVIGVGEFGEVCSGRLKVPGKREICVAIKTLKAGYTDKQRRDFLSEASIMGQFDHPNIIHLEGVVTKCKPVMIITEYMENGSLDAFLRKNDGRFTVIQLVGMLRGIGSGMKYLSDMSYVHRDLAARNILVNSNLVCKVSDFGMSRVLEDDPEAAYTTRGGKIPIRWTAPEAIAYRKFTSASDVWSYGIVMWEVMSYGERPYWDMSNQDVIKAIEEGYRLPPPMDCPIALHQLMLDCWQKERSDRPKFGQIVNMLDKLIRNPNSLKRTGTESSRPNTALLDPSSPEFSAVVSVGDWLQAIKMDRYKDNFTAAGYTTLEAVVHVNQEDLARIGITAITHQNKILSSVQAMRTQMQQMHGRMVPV
Sequence of Mitogen-activated protein kinase 14 (Q16539 whole entry): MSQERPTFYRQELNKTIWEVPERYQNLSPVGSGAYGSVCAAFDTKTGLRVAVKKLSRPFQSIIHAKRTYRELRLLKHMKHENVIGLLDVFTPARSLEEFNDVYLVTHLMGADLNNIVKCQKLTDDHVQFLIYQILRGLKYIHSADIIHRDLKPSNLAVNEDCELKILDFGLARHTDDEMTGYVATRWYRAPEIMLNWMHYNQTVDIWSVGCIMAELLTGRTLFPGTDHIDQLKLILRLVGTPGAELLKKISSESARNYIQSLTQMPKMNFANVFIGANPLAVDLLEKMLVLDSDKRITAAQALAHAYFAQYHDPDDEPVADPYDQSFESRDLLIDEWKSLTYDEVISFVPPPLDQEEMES
Sequence of Serine/threonine-protein kinase pim-1 (P11309 whole entry): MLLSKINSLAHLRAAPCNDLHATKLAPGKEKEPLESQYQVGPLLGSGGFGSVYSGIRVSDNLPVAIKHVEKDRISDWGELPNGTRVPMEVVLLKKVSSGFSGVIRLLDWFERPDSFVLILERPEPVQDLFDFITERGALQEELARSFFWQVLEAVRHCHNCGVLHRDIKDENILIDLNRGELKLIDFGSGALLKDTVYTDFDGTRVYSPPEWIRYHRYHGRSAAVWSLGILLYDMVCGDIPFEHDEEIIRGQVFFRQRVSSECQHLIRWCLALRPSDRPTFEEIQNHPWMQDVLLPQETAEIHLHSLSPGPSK

What is called IC50 is the concentration that gives 50% inhibition. Turning to `O=C(c1ccc(F)c(F)c1Nc1ccc(I)cc1F)N1CC(O)([C@@H]2CCCCN2)C1` [COBIMETINIB], the IC50 (at Casein kinase I; against Ephrin type-A receptor 4; in test [1]; in [2]; in test [3]; in test [4]) was above 10 µM each time. Besides, the IC50 in test [5] is above 10 µM. For the same molecule, in [6], the inhibition in vivo at 2.5 mg/kg came to 97.5%. The inhibition in vivo at 5 mg/kg in the test with EBC-1 turned out to be 7%; in the test with NCI-H2122 [15], 49%. Besides, the inhibition in vivo at 10 mg/kg in the test on NCI-H2122 [7] stood at 80%. Further, the Activity is on record as 73% with NCI-H2122 [8] and 60% in the test on A-375. In addition, the outcome in the test on 888-mel [9] and in the test on A2058 [10] was inactive. Besides, the inhibition result in the test with 888-mel [11] and in the test on 888-mel [17] was “Active” in each case. Also, the inhibition in vivo at 3 mg/kg turned out to be 87% in test [12] and 88% with DLD-1 [14]. For the same molecule, the inhibition in vivo at 6 mg/kg with A2058 [13] stood at 73%. Moreover, the inhibition in vivo at 15 mg/kg in the test with DLD-1 [16] was 2%. For the same molecule, the outcome in the test with A2058 [18] and in the test on A2058 [19] was Active.

The values above are taken from ChEMBL document CHEMBL5678805, “Intermittent administration of MEK inhibitor GDC-0973 plus PI3K inhibitor GDC-0941 triggers robust apoptosis and tumor growth inhibition” (Cancer Res, 2012).
